Data set [1] in a line: Tmax in Sprague-Dawley rat at 12 mg/kg, po by UPLC-MS/MS analysis. Type of data set: ADME, organism-based. The note with it: in vivo. An outline of the steps: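 Fasted male SD rats (200–250 g), oral 12 mg/kg (prodrugs calculated as JBP485). Jugular blood 0.083–10 h, centrifuged, plasma JBP485 by UPLC-MS/MS; n=6.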
The target in data set [2] is T1, Solute carrier family 15 member 1 (Homo sapiens, UniProt P46059).
T1 sequence (P46059 whole entry): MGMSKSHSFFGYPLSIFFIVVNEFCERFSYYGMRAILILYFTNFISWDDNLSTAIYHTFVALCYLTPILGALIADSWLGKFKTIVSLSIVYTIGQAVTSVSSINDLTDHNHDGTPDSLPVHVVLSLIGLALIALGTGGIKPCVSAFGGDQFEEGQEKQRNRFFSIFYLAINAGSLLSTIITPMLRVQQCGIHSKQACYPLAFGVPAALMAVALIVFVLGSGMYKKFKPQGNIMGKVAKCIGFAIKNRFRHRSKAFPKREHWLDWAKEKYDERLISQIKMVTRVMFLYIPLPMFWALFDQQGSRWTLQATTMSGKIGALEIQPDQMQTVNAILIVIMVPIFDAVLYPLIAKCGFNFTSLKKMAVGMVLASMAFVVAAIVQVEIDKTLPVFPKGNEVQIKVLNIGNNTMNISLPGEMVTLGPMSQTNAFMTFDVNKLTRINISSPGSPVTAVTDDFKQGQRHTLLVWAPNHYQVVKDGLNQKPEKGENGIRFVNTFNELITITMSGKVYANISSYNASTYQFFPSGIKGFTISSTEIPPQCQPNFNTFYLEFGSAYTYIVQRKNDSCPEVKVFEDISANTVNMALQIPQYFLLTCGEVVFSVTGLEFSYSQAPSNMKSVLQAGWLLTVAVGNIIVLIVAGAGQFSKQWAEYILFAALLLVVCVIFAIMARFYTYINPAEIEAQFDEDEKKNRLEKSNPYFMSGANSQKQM
In words: Substrate activity at PEPT1 in human Caco2 cells assessed as inhibition of Gly-Sar uptake by LC-MS/MS analysis. Type of data set: cell-based. The gist of the method:
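Caco-2 cells with 0.5 mM Gly-Sar probe substrate and competitor at 0.5–50 mM. IC50 by nonlinear fitting; n=3.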

The nature of data set [3]: AUC (0 to t) in Sprague-Dawley rat assessed as JBP485 level at 12 mg/kg, po by LC-MS/MS analysis. Type of data set: ADME, organism-based. The note with it: in vivo. An outline of the steps: (§1)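 Male SD rats, 200-250 g, fasted 12 h with water, n=6. Oral dose of 12 mg/kg as JBP485 equivalent; dose-effect arms at 12 and 100 mg/kg. JBP485 given iv at 6 mg/kg as the reference. Jugular blood taken at 0.083-10 h. Plasma JBP485 by UPLC-MS/MS. Absolute F = (AUCpo×Div)/(AUCiv×Dpo)×100%, using AUC0-t.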

A short description of data set [4]: Half life in Sprague-Dawley rat intestinal homogenates at 5 mM by HPLC analysis. The class given is ADME, tissue-based, Intestine. An outline of the steps: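 Jejunum and liver homogenates from male SD rats in pH 7.4 PBS, adjusted to 200 µg/mL protein, and rat plasma. Each incubated with compound at 5 mM at 37 °C.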
The nature of data set [5]: AUC (0 to t) in Sprague-Dawley rat assessed as JBP485 level at 100 mg/kg, po by LC-MS/MS analysis. Type of data set: ADME, organism-based. The note with it: in vivo. The gist of the method: as §1
Data set [6] is described as follows: Half life in pH 4.5 acetate buffer at 5 mM by HPLC analysis. Type of data set: physicochemical. An outline of the steps: (§2)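 Compound at 5 mM in 0.1 M HCl, pH 4.5 acetate buffer, pH 5.8/6.8/7.2 phosphate buffers, SGF (pH 1.2) and SIF (pH 6.8), prepared per Chinese Pharmacopoeia. Samples taken at 0-20 h and analyzed by HPLC-UV. k = 2.303×slope of log C versus time; t1/2 = 0.693/k.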

A short description of data set [7]: Tmax in Beagle dog at 12 mg/kg, po by UPLC-MS/MS analysis. The note with it: in vivo. The class given is ADME, organism-based, Canis lupus familiaris. An outline of the steps: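 Male beagle dogs, 2 years old, 8–10 kg, dosed orally at 12 mg/kg (prodrug calculated as JBP485) in aqueous solution. Jugular blood taken 0.167–8 h into heparin, centrifuged, plasma JBP485 by UPLC-MS/MS; n=6.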

Data set [8] can be described thus: Half life in pH 6.8 simulated intestinal fluid at 5 mM by HPLC analysis. Type of data set: ADME. The gist of the method: as §2
A short description of data set [9]: Half life in pH 6.8 phosphate buffer at 5 mM by HPLC analysis. Type of data set: physicochemical. The gist of the method:
as §2

Data set [10] in a line: Cmax in Sprague-Dawley rat assessed as JBP485 level at 12 mg/kg, po by LC-MS/MS analysis. The note with it: in vivo. The class given is ADME, organism-based. On the set-up: dose 12 mg/kg, route oral. An outline of the steps:
as §1

The nature of data set [11]: Terminal half life in Sprague-Dawley rat assessed as JBP485 level at 100 mg/kg, po by LC-MS/MS analysis. The class given is ADME, organism-based. The note with it: in vivo. An outline of the steps: (§3)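 Male SD rats (200–250 g) fasted 12 h, given JBP485 or prodrug (calculated as JBP485) orally at 12 or 100 mg/kg. Jugular blood sampled 0.083–10 h, plasma JBP485 by UPLC-MS/MS; n=6.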

The test system of data set [12] is Rattus norvegicus. In words: Anti-hepatitis activity in ANIT-induced po dosed Sprague-Dawley rat model of cholestasis assessed as reduction in serum total bilirubin level administered 30 mins prior to ANIT challenge and subsequent dosing at 8, 22, 32, and 46 hrs post ANIT challenge and measured 48 hrs post ANIT challenge. The class given is functional, organism-based. An outline of the steps:
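Male SD rats, 6 weeks old, fasted 12 h, 6 per group. Cholestasis induced by ANIT 50 mg/kg ip in olive oil. Test agents were given in water; UDCA 100 mg/kg was given orally in CMC-Na. Dosing at 30 min before and 8, 22, 32 and 46 h after ANIT. Serum taken from the abdominal aorta under chloral hydrate anesthesia at 48 h; total bilirubin measured with an assay kit.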

Data set [13] concerns the target T1, Solute carrier family 15 member 1. The data set can be described thus: Substrate activity at PEPT1 in human Caco2 cells assessed as protein-mediated drug uptake at 0.5 mM measured after 10 mins in pH 6 HBSS buffer by UPLC-MS/MS analysis. The note with it: caco-2, pH 6, 10 min, 500 µM. Type of data set: ADME, cell-based. The gist of the method: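 Caco-2 cells incubated 10 min with 0.5 mM compound in HBSS at pH 6.0 or pH 7.4, washed three times in ice-cold PBS pH 7.4, homogenised. Protein by DC assay; drug by UPLC-MS/MS; n=3.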

The nature of data set [14]: Terminal half life in Sprague-Dawley rat assessed as JBP485 level at 12 mg/kg, po by LC-MS/MS analysis. The note with it: in vivo. Type of data set: ADME, organism-based. An outline of the steps: as §3
Data set [15] in a line: Ratio of half-life in pH 7.2 phosphate buffer to half-life in Sprague-Dawley rat intestinal homogenates. Type of data set: ADME, tissue-based. The note with it: tissue homogenate.
In data set [16] the test system is Rattus norvegicus. In words: Anti-hepatitis activity in ANIT-induced Sprague-Dawley rat model of liver injury assessed as reduction in liver necrosis at 3.125 to 25 mg/kg, po administered 30 mins prior to ANIT challenge and subsequent dosing at 8, 22, 32, and 46 hrs post ANIT challenge and measured 48 hrs post ANIT challenge by H and E staining-based assay. The class given is functional, organism-based. The gist of the method: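 ANIT 50 mg/kg ip liver-injury model in male SD rats, 6 per group. Oral or ip treatment at 30 min before and 8, 22, 32 and 46 h after ANIT. Liver excised at 48 h, fixed in 4% formalin, stained with H&E, and examined microscopically for hepatocellular edema and necrosis.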

Data set [17] can be described thus: Ratio of half-life in pH 7.2 phosphate buffer to half-life in Sprague-Dawley rat plasma. The class given is ADME.

The structures appear in SMILES notation. The source made the active and inactive calls. No cut-off for these calls is given here. Some results are limits rather than exact numbers.

As for `O=C1N[C@@H](CO)C(=O)N2C[C@H](O)C[C@@H]12`, the figures for the Tmax in [1] and in [7] were 1.25 h and 1.5 h, respectively. For the same compound, in data set [2], the Ki came out at 36 mM. Besides, the AUCt came to 81.4 nM/ml.hr in data set [3] and 324 µM·h in [5]. For the same compound, the half-life at 5000 µM in data set [4], in data set [6], in data set [8] and in [9] was more than 20 h each time. The Cmax in data set [10] is given as 27.84 nM/ml. For the same compound, the “beta t1/2” value is 1.5 h in data set [11] and 2.12 h in data set [14]. In addition, in the data set with Rattus norvegicus [12], the Activity entry was “Dose-dependent effect”. The Drug uptake result in data set [13] is listed as “Active”.
As for `CC(C)[C@H](N)C(=O)OC[C@@H]1NC(=O)[C@@H]2C[C@@H](O)CN2C1=O`, the Ratio in data set [15] and in data set [17] was 3 to 35 each time. Further, the outcome in the data set on Rattus norvegicus [16] was Active. Further, the half-life at 5000 µM was less than 0.16 h in [4], more than 20 h in data set [6], 7.9 h in data set [8] and 7.7 h in data set [9]. Further, the Activity entry in the data set with Rattus norvegicus [12] was “Dose-dependent effect”. Besides, the Drug uptake result in data set [13] is listed as “Active”.

(Values after ChEMBL document CHEMBL4373712, “Bioactivatable Pseudotripeptidization of Cyclic Dipeptides To Increase the Affinity toward Oligopeptide Transporter 1 for Enhanced Oral Absorption: An Application to Cyclo(l-Hyp-l-Ser) (JBP485)” (J Med Chem, 2019).)
